# Test results as given in paper PMC5008178 (Molecular Microbiology, 2015).
# Like-named read-outs stand apart in the source and are kept apart here.
# How the values were obtained:
# [1] = system: chemotaxis pathway in B. subtilis; experiment: microbe, parasite or virus in culture; format: cell-based, Bacillus subtilis; settings: for EC50: read-out: EC50 of attractant FRET response
# [2] = system: chemotaxis pathway in E. coli; experiment: microbe, parasite or virus in culture; format: cell-based, Escherichia coli; settings: for repellent response in wild type, in words: wild-type E. coli cells, tested up to 1 mM where no response; for EC50: Escherichia coli
# Tar = Tar (Escherichia coli, UniProt P07017); experiment: FRET response in receptorless cells expressing Tar as sole receptor; format: cell-based; settings: Tar-only cells; for response mediated by Tar, in words: sub-millimolar range
# Summary of the method: (§1)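 Receptorless E. coli VS181 [Δ(cheY cheZ) Δ(tar tsr tap trg aer)] carries the CheY‑YFP/CheZ‑CFP pair (pVS88) and a plasmid with the single receptor. Cells are grown in TB at 34°C, 275 r.p.m., with inducers, and harvested at OD600 0.6. Buffer‑adapted cells get step addition and then removal of amino acid. YFP/CFP ratio (kinase activity) is read by fluorescence microscopy.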
# Tsr = Tsr (Escherichia coli, UniProt P02942); experiment: FRET response in receptorless cells expressing Tsr as sole receptor; format: cell-based; settings: for response mediated by Tsr, in words: Tsr-only cells, sub-millimolar range
# Summary of the method: as §1
# E. coli = experiment: Growth inhibition by individual amino acids in M9 glucose medium; format: cell-based, Escherichia coli; settings: 1 mM amino acid, M9 minimal glucose medium, culture density after 8 h
# Summary of the method: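 Cells grown in modified M9 (47 mM Na2HPO4, 22 mM KH2PO4, 8 mM NaCl, 2 mM MgSO4, 100 μM CaCl2) with glucose as carbon source. A single L‑amino acid (1 mM final) was added at the start; 37°C, 120 r.p.m. OD600 read after 8 h and normalised to a control culture without added amino acid.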
# [3] = read-out: EC50 of repellent response
# [4] = read-out: EC50 of attractant FRET response
# Tar, sequence (P07017 whole entry): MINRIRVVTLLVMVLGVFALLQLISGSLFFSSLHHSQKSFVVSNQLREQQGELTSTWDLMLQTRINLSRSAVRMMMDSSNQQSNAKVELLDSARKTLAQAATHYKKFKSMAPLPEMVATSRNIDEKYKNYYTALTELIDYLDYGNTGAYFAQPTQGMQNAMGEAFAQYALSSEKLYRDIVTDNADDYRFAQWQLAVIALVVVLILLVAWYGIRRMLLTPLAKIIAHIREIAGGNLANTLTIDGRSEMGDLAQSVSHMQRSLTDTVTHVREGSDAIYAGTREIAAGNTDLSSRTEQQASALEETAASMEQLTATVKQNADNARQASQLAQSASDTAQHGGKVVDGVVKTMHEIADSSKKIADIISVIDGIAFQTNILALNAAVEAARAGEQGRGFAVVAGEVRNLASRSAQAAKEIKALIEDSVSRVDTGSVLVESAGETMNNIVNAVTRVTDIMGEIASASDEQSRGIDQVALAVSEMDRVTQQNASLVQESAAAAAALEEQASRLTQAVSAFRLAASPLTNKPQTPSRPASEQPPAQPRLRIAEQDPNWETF
# Tar, sequence (P0A964 whole entry partner): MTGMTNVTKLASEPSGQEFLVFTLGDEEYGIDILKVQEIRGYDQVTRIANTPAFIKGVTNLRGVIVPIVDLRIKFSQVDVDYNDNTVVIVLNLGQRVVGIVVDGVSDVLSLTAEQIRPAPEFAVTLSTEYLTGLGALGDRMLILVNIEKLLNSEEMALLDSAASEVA
# Tar, sequence (P07363 whole entry partner): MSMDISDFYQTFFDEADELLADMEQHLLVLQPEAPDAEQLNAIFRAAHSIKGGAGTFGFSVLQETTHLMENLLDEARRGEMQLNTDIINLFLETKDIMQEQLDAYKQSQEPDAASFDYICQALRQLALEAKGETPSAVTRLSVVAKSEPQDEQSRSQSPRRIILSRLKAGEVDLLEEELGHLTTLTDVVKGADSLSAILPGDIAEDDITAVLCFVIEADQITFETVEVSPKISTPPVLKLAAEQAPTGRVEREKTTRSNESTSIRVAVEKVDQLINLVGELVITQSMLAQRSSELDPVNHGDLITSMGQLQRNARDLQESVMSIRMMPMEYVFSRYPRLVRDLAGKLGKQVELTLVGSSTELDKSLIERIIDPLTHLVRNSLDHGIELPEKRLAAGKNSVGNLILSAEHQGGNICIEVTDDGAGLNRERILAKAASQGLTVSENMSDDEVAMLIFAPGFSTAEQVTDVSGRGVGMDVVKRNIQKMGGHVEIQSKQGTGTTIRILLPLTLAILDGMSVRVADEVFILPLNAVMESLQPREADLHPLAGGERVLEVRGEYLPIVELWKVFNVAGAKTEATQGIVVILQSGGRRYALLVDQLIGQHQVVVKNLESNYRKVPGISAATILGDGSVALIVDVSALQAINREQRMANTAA
# Tsr, sequence (P02942 whole entry): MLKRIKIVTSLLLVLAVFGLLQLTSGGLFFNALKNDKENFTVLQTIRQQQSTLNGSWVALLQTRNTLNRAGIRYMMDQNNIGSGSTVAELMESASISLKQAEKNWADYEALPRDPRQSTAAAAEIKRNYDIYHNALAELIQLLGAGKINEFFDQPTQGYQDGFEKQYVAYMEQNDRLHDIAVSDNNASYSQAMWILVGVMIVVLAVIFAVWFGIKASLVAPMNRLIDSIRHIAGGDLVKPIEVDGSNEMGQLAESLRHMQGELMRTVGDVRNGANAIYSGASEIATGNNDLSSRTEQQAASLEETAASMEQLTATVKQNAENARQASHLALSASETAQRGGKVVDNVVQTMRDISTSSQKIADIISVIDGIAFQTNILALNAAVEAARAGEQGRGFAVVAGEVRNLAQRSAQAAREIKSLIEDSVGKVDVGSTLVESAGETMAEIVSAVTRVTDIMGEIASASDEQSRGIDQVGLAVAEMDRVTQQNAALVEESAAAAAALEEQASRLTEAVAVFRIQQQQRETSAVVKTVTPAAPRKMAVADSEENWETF
# Tsr, sequence (P0A964 whole entry partner): as the sequence (P0A964 whole entry partner) above
# Tsr, sequence (P07363 whole entry partner): as the sequence (P07363 whole entry partner) above
compound,measurement,setting,value
N[C@@H](Cc1ccc(O)cc1)C(=O)O [Tyrosine],FRET response in words,[1]; B. subtilis,lesser maximal activation
N[C@@H](CCC(=O)O)C(=O)O [Glutamate],"repellent response in wild type, in words",[2],no obvious repellent response
same,"response mediated by Tar, in words",Tar,attractant responses
same,EC50,[1]; B. subtilis,> 1000 µM
same,"repellent response in Tsr-only cells, in words",Tsr,weak repellent responses
N[C@@H](Cc1c[nH]cn1)C(=O)O [Histidine],"repellent response in wild type, in words",[2],no obvious repellent response
same,FRET response in words,[1]; B. subtilis,lesser maximal activation
same,"repellent response in Tsr-only cells, in words",Tsr,weak repellent responses
CSCC[C@H](N)C(=O)O [Methionine],attractant response in words,[2],weak attractant responses
same,"response mediated by Tar, in words",Tar,attractant responses
N[C@@H](Cc1c[nH]c2ccccc12)C(=O)O [Tryptophan],EC50,[2]; [3],100 to 3000 µM
same,"repellent response in wild type, in words",[2],clear repellent responses
same,FRET response in words,[1]; B. subtilis,lesser maximal activation
NC(=O)CC[C@H](N)C(=O)O [Glutamine],"repellent response in wild type, in words",[2],no obvious repellent response
same,"repellent response in Tsr-only cells, in words",Tsr,weak repellent responses
O=C(O)[C@@H]1CCCN1 [Proline],EC50,[1]; Bacillus subtilis,< 1 µM
N[C@@H](CS)C(=O)O [Cysteine],EC50,[2]; [4],< 10 µM
same,growth inhibition,E. coli,significant growth inhibition
same,"response mediated by Tar, in words",Tar,attractant responses
same,EC50,[1]; Bacillus subtilis,< 1 µM
same,"response mediated by Tsr, in words",Tsr,attractant responses
CC(C)C[C@H](N)C(=O)O [Leucine],EC50,[2]; [3],100 to 3000 µM
same,"repellent response in wild type, in words",[2],clear repellent responses
same,growth inhibition,E. coli,significant growth inhibition
C[C@H](N)C(=O)O [Alanine],"response mediated by Tar, in words",Tar,attractant responses
same,"response mediated by Tsr, in words",Tsr,attractant responses
NCCCC[C@H](N)C(=O)O [Lysine],FRET response in words,[1]; B. subtilis,did not elicit clear responses
N=C(N)NCCC[C@H](N)C(=O)O [Arginine],FRET response in words,[1]; B. subtilis,did not elicit clear responses
"NC(=O)C[C@H](N)C(=O)O [Aparagine, Asparagine]","response mediated by Tar, in words",Tar,attractant responses
same,EC50,[1]; Bacillus subtilis,< 1 µM
same,"response mediated by Tsr, in words",Tsr,attractant responses
CC[C@H](C)[C@H](N)C(=O)O [Isoleucine],EC50,[2]; [3],100 to 3000 µM
same,"repellent response in wild type, in words",[2],clear repellent responses
C[C@@H](O)[C@H](N)C(=O)O [Threonine],attractant response in words,"[2]; wild-type E. coli, millimolar concentrations",weak attractant responses
N[C@@H](CO)C(=O)O [Serine],EC50,[2]; [4],< 10 µM
same,growth inhibition,E. coli,significant growth inhibition
same,level at which the response saturated,Tar; saturating concentration,~20 % of the initial activity
same,"response mediated by Tar, in words",Tar,attractant responses
same,"response mediated by Tsr, in words",Tsr,attractant responses
"N[C@@H](Cc1ccccc1)C(=O)O [Phenyalanine, phenylalanine]","repellent response in wild type, in words",[2],no obvious repellent response
same,"repellent response in Tsr-only cells, in words",Tsr,weak repellent responses
N[C@@H](CC(=O)O)C(=O)O [Aspartate],EC50,[2]; [4],< 10 µM
same,"repellent response in wild type, in words",[2],no obvious repellent response
same,"response mediated by Tar, in words",Tar,attractant responses
same,EC50,[1]; Bacillus subtilis,> 1000 µM
same,"repellent response in Tsr-only cells, in words",Tsr,weak repellent responses
CC(C)[C@H](N)C(=O)O [Valine],EC50,[2]; [3],100 to 3000 µM
same,"repellent response in wild type, in words",[2],clear repellent responses
same,growth inhibition,E. coli,significant growth inhibition
NCC(=O)O [Glycine],"response mediated by Tar, in words",Tar,attractant responses
same,"response mediated by Tsr, in words",Tsr,attractant responses
